Data from ChEMBL document CHEMBL1817572, “New, potent, selective, and short-acting peptidic V1a receptor agonists” (J Med Chem, 2011).
Numbered stars: 1 amine (or outer) side, 2 acyl side, 3 side chain; on linkers, the order of the positions; unused ones are H or OH. Bridge positions count the residues as written; N and C are the ends. Square brackets hold non-standard residues; d marks the D form. Peptide text beside a SMILES is read from it. X1 = CCNCCC[C@H](N[*:1])C(=O)[*:2]; Orn = NCCC[C@H](N)C(=O)O; Dab = NCC[C@H](N)C(=O)O

Legend:
Rattus norvegicus [1] = experiment: Vasoconstriction in Wistar rat assessed as assessed as decay in vasopressive duration of action at 0.1 nmol/kg, iv bolus measured over 10 sec interval; type: functional
[2] = biological target: Vasopressin V1a/V2 (Homo sapiens) (UniProt P30518+P37288); experiment: Selectivity ratio of EC50 for human vasopressin V2 receptor to EC50 for human vasopressin V1a receptor
Vasopressin V1a receptor [3] = biological target: Vasopressin V1a receptor (Homo sapiens, UniProt P37288); experiment: Agonist activity at recombinant human vasopressin V1a receptor expressed in HEK293 cells by luciferase reporter gene assay; type: functional, cell-based; details: read-out: EC50
Vasopressin V1b receptor = biological target: T1, Vasopressin V1b receptor (Homo sapiens, UniProt P47901); experiment: Agonist activity at recombinant human vasopressin V1b receptor expressed in Flp-In-293 cells by luciferase reporter gene assay; type: functional, cell-based; details: read-out: EC50
T1 sequence (P47901 whole entry): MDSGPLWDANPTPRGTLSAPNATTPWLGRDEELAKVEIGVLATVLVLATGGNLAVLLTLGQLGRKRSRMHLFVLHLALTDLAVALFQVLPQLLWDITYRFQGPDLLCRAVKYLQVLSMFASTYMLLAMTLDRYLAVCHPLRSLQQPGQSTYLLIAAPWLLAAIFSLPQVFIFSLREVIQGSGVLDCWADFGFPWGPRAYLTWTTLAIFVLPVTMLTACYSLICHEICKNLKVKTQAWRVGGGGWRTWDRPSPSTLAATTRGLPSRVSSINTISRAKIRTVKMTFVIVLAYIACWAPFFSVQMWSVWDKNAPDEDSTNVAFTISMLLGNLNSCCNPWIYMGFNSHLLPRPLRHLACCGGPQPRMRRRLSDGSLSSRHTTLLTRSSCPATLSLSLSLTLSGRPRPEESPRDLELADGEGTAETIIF
Method in brief: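 Reporter gene assays in HEK293 cells transiently cotransfected with V1a (human or rat) or human V2 receptor vector plus NFAT-luciferase (V1a) or CRE-luciferase (V2) reporter; V1b in Flp-In-293 stably expressing receptor, OT in CHO-K1 stably expressing receptor, both transiently transfected with NFAT-luciferase. Two days post-transfection, peptides added for 5 h at 37 °C, lysis with luciferin, luminescence read.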

Vasopressin V2 receptor [4] = biological target: T2, Vasopressin V2 receptor (Homo sapiens, UniProt P30518); experiment: Agonist activity at recombinant human vasopressin V2 receptor expressed in HEK293 cells by luciferase reporter gene assay; type: functional, cell-based
Oxytocin receptor = biological target: T3, Oxytocin receptor (Homo sapiens, UniProt P30559); experiment: Agonist activity at human OT receptor expressed in CHO-K1 cells by luciferase reporter gene assay; type: functional, cell-based
T3 sequence (P30559 whole entry): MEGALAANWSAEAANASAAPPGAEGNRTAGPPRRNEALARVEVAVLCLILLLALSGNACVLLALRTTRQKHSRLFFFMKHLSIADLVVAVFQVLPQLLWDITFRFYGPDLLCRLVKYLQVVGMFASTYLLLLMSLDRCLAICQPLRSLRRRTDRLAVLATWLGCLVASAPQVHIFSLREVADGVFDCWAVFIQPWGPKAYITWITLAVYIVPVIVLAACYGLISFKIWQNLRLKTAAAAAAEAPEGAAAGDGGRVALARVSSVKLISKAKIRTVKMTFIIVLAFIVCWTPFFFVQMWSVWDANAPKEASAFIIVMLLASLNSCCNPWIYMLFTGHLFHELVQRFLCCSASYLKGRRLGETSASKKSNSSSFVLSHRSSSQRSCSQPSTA

Homo sapiens [5] = organism: Homo sapiens; experiment: Selectivity ratio of EC50 for human vasopressin V1b receptor to EC50 for human vasopressin V1a receptor
Homo sapiens [6] = organism: Homo sapiens; experiment: Selectivity ratio of EC50 for human oxytocin receptor to EC50 for human vasopressin V1a receptor
Vasopressin V1a receptor [7] = biological target: Vasopressin V1a receptor (Rattus norvegicus, UniProt P30560); experiment: Agonist activity at recombinant rat vasopressin V1a receptor expressed in HEK293 cells by luciferase reporter gene assay; type: functional, cell-based; details: read-out: EC50
Rattus norvegicus [8] = experiment: Vasoconstriction in Wistar rat assessed as decay in vasopressive duration of action at 1 nmol/kg, iv bolus measured over 10 sec interval; type: functional
Method in brief: (§1)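 Fasted male Wistar rats (206–340 g) under isoflurane, then thiobutabarbital 150 mg/kg ip, ventilated, 37–38 °C, with carotid pressure and jugular dosing. Dibenamine 1.8 mg/rat iv pretreatment. Sequence: iv boluses (0.5 mL/kg) of heparinized vehicle, then two reference doses of 0.1 nmol/kg, then two test doses; one matches the reference diastolic pressure rise. Relative duration = reference decay rate / test decay rate; mean ± SEM.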

Rattus norvegicus [9] = experiment: Vasoconstriction in Wistar rat assessed as assessed as decay in vasopressive duration of action at 0.2 nmol/kg, iv bolus measured over 10 sec interval; type: functional
Vasopressin V2 receptor [10] = biological target: T2, Vasopressin V2 receptor; experiment: Partial agonist activity at recombinant human vasopressin V2 receptor expressed in HEK293 cells by luciferase reporter gene assay; type: functional, cell-based
Method in brief: (§2)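 Same luciferase reporter systems (OT in stable CHO-K1, V1b in stable Flp-In-293, each with transient NFAT-luciferase; V1a in HEK293 with NFAT-luciferase, V2 in HEK293 with CRE-luciferase). Peptides added for 5 h at 37 °C two days post-transfection, luminescence read. Partial agonism means efficacy <70%.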

[11] = biological target: T4, Vasopressin V1b receptor (Homo sapiens) (UniProt P47901); experiment: Partial agonist activity at recombinant human vasopressin V1b receptor expressed in Flp-In-293 cells by luciferase reporter gene assay; type: functional, cell-based; method in brief: as §2
T4 sequence (whole entry): T1 sequence (P47901 whole entry)

Rattus norvegicus [12] = experiment: Vasoconstriction in Wistar rat assessed as assessed as decay in vasopressive duration of action at 6 nmol/kg, iv bolus measured over 10 sec interval; type: functional; method in brief: as §1

Vasopressin V1a receptor (Homo sapiens, UniProt P37288), sequence (P37288 whole entry): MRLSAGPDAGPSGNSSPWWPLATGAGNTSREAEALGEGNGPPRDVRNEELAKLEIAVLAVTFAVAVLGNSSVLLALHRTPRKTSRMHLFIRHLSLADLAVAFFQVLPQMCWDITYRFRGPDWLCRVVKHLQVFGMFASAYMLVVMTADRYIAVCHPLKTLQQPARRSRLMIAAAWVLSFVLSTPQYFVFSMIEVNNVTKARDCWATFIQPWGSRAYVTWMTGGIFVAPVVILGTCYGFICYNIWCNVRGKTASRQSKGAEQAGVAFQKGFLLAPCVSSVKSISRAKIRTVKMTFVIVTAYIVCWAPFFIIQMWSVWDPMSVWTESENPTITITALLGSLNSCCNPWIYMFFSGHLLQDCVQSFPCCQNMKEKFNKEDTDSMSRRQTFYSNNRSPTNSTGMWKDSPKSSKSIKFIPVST
T2 sequence (P30518 whole entry): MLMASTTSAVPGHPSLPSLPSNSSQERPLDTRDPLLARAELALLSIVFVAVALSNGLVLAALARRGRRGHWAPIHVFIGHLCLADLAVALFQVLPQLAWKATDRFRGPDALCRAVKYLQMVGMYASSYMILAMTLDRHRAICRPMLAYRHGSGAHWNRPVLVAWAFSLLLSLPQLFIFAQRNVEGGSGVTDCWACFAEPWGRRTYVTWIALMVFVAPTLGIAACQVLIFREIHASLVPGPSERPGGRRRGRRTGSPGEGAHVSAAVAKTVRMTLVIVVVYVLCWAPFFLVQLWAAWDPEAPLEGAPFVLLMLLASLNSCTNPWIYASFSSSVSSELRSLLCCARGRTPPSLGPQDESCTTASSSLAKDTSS
Vasopressin V1a/V2 (Homo sapiens), sequence (P30518 whole entry, looked up): as the sequence (P30518 whole entry) above
Vasopressin V1a/V2 (Homo sapiens), sequence (P37288 whole entry, looked up): as the sequence (P37288 whole entry) above
Vasopressin V1a receptor (Rattus norvegicus, UniProt P30560), sequence (P30560 whole entry): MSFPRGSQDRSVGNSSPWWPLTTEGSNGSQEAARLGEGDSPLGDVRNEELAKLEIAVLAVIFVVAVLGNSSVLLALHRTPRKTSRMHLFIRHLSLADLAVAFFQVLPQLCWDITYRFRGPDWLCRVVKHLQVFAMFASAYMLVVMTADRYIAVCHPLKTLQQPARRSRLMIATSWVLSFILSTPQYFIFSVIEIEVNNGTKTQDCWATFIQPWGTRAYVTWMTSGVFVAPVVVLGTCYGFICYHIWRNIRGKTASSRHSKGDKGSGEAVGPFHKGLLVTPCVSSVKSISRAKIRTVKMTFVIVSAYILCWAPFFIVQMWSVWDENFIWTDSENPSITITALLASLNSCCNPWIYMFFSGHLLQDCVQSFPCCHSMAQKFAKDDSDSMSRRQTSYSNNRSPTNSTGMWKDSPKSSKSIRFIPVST

SMILES	Ratio EC50 [2]	EC50 (Vasopressin V1a receptor [3]) [nM]	EC50 (Vasopressin V1b receptor) [nM]	EC50 (Vasopressin V2 receptor [4]; hek293, read-out: EC50) [nM]	EC50 (Vasopressin V2 receptor [4]; read-out: pEC50 (converted)) [nM]	EC50 (Oxytocin receptor; cho-k1, read-out: EC50) [nM]	EC50 (Oxytocin receptor; read-out: pEC50 (converted)) [nM]	Ratio EC50 (Homo sapiens [5])	Ratio EC50 (Homo sapiens [6])	EC50 (Vasopressin V1a receptor [7]) [nM]	Time (Rattus norvegicus [1]) [unitless ratio]	Time (Rattus norvegicus [8]) [unitless ratio]	EC50 (Vasopressin V2 receptor [4]; read-out: EC50) [nM]	EC50 (Oxytocin receptor; read-out: EC50) [nM]	Time (Rattus norvegicus [9]) [min]	Efficacy (Vasopressin V2 receptor [10]) [%]	Efficacy [11] [%]	Time (Rattus norvegicus [12]) [unitless ratio]
N=C(N)NCCC[C@H](NC(=O)[C@@H]1CCCN1C(=O)[C@@H]1CSSC[C@H](N)C(=O)N[C@@H](Cc2ccc(O)cc2)C(=O)N[C@@H](Cc2ccccc2)C(=O)N[C@@H](CCC(N)=O)C(=O)N[C@@H](CC(N)=O)C(=O)N1)C(=O)NCC(N)=O [VASOPRESSIN]											1							
CCNCCC[C@H](NC(=O)[C@@H]1CCCN1C(=O)[C@@H]1CSSC[C@H](N)C(=O)N[C@@H](Cc2ccccc2)C(=O)N[C@@H]([C@@H](C)CC)C(=O)N[C@@H](CCC(N)=O)C(=O)N[C@@H](CC(N)=O)C(=O)N1)C(=O)NCC(N)=O (H-CFIQNCP[X1]G-NH2; disulfide 1-6)	450	0.57	32					56	56	0.16			260	32	2.1	< 70	< 70	
NCCC[C@H](NC(=O)[C@@H]1CCCN1C(=O)[C@@H]1CSSC[C@H](N)C(=O)N[C@@H](Cc2ccc(O)cc2)C(=O)N[C@@H](Cc2ccccc2)C(=O)N[C@@H](CCC(N)=O)C(=O)N[C@@H](CC(N)=O)C(=O)N1)C(=O)NCC(N)=O [ORNIPRESSIN]			7.5								1.1			71				

The next lines start with results.

Ratio EC50 [2]	EC50 (Vasopressin V1a receptor [3]) [nM]	EC50 (Vasopressin V1b receptor) [nM]	EC50 (Vasopressin V2 receptor [4]; hek293, read-out: EC50) [nM]	EC50 (Vasopressin V2 receptor [4]; read-out: pEC50 (converted)) [nM]	EC50 (Oxytocin receptor; cho-k1, read-out: EC50) [nM]	EC50 (Oxytocin receptor; read-out: pEC50 (converted)) [nM]	Ratio EC50 (Homo sapiens [5])	Ratio EC50 (Homo sapiens [6])	EC50 (Vasopressin V1a receptor [7]) [nM]	SMILES	Time (Rattus norvegicus [1]) [unitless ratio]	Time (Rattus norvegicus [8]) [unitless ratio]	EC50 (Vasopressin V2 receptor [4]; read-out: EC50) [nM]	EC50 (Oxytocin receptor; read-out: EC50) [nM]	Time (Rattus norvegicus [9]) [min]	Efficacy (Vasopressin V2 receptor [10]) [%]	Efficacy [11] [%]	Time (Rattus norvegicus [12]) [unitless ratio]
> 5800	1.7	62	> 10000	> 10000	> 10000	> 10000	36	> 5800	1	CC[C@H](C)[C@@H]1NC(=O)[C@H](Cc2ccccc2)NC(=O)[C@@H](N)CSSC[C@@H](C(=O)N2CCC[C@H]2C(=O)N[C@@H](CCCN)C(=O)NCC(N)=O)NC(=O)[C@H](CC(N)=O)NC(=O)[C@H](CC(=O)N(C)C)NC1=O (H-CFID(NMe2)NCP[Orn]G-NH2; disulfide 1-6)		1.6						
> 10000	0.99	120	> 10000	> 10000	> 10000	> 10000	120	> 10000	8	CCNCCC[C@H](NC(=O)[C@@H]1CCCN1C(=O)[C@@H]1CSSC[C@H](N)C(=O)N[C@@H](Cc2ccccc2)C(=O)N[C@@H]([C@@H](C)CC)C(=O)N[C@@H](CC(N)=O)C(=O)N[C@@H](CC(N)=O)C(=O)N1)C(=O)NCC(N)=O (H-CFINNCP[X1]G-NH2; disulfide 1-6)								2.4
> 3400	2.9	37	> 10000	> 10000	> 10000	> 10000	12	> 3400	2	CC[C@H](C)[C@@H]1NC(=O)[C@H](Cc2ccccc2)NC(=O)[C@@H](N)CSSC[C@@H](C(=O)N2CCC[C@H]2C(=O)N[C@@H](CCN)C(=O)NCC(N)=O)NC(=O)[C@H](CC(N)=O)NC(=O)[C@H](CC(N)=O)NC1=O (H-CFINNCP[Dab]G-NH2; disulfide 1-6)								2
